Screening results as filed in PubChem.
aDG glyco up – increases alpha dystroglycan glycosylation; AID 624168; 360,000 tested, 0.22% active; Pro5-aDG cells, alpha-DG glycosylation AlphaScreen (IIH6); 0% Pro5, 100% B10-LARGE cell signal; activation, % at 10 µM;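 active = activation of at least 8% versus controls, or a plate z-score of at least 8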;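 note: Pro5 are CHO cells carrying HIG-tagged alpha-DG that lacks glycosylation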
NTR1 agonist – NTR1 (human) agonism; 330,000 tested, 0.17% active; NTR1-U2OS beta-arrestin-GFP spot imaging, agonist mode; activation, % at 20 µM;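 active = activation at or above 40% of the spot to cytoplasm intensity ratio, with at least 20 cells analyzed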;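 note: 0% = DMSO without peptide and 100% = 100 nM NTR1 peptide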
MC4R ag barr – agonists of human melanocortin 4 receptor (MC4R) beta-arrestin; activation, % at 8.9 µM; U2OS MC4R beta-arrestin complementation, luminescence; percent of melanotan II response, DMSO zero; AID 540308; 360,000 tested, 0.98% active;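 active = activation above a per-plate cutoff, the mean activation of sample wells on that plate plus 3 SD, cut at about 8% in these data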
Tb MetRS inh – Trypanosoma brucei MetRS inhibition. 360,000 tested, 0.4% active. inhibition, % at 11.9 µM. purified T. brucei MetRS, ATP depletion, Kinase-Glo luminescence;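 active = inhibition above a per-plate cutoff of the control wells' mean inhibition plus 3 SD, cut at about 5.5% in these data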;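 note: 0% = DMSO wells median and 100% = median of wells with control inhibitor compound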
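Material: parasite MetRS enzyme / Replication: singlicate, one well per compound / Signal: luminescence of leftover ATP / Schedule: 2 h aminoacylation at 25 °C after 15 min preincubation / Medium: HEPES-MgCl2-KCl buffer plus DTT, spermine, BSA, pyrophosphatase / Doses: 11.9 µM single point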
H9c2 TAG inh – inhibitors of triacylglycerol accumulation; H9c2 cells, Nile Red lipid (TAG) fluorescence; cells loaded with 200 µM oleic acid; inhibition, % at 12.5 µM; 230,000 tested, 0.66% active; AID 651582;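 active = pattern-corrected inhibition of lipid staining of at least 50% with the nuclear-stain viability signal not falling by more than 50%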;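 note: 0% = DMSO wells and 100% = triacsin C control wells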
MC4R antag cAMP – antagonists of human melanocortin 4 receptor (MC4R); P32245; MC4R-expressing cells, MTII-stimulated cAMP, LANCE TR-FRET; inhibition, % at 6.5 µM; 360,000 tested, 0.48% active;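 active = inhibition above its plate's cutoff, the mean of tested wells on that plate plus 3 SD, cut at about 29% in these data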;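 note: 0% = Melanotan II alone and 100% = Melanotan II plus saturating MCL0020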
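Assay system: U2OS-MC4R stable cell line; Also added: Melanotan II; Technique: Eu-cAMP/anti-cAMP TR-FRET, emission 671 nm; Times: 30-min compound, 1-h challenge, 1-h detection, room temperature.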
MC4R barr conf – human MC4R beta-arrestin agonism confirmation; U2OS MC4R beta-arrestin recruitment, luminescence; scaled DMSO 0%, Melanotan II 100%; AID 602192; 2,400 tested, 31% active; activation, % at 8.9 µM; shares compounds with MC4R ag barr;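 active = mean activation across replicates above the hit cutoff set in the earlier primary screen, cut at about 8% in these data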
MOR DOR agonist – OPRM1-OPRD1 heterodimer agonism counter-screen; shares compounds with MC4R ag barr; U2OS PathHunter beta-arrestin, beta-gal luminescence; percent of deltorphin B response, DMSO zero; activation, % at 9.2 µM; 2,400 tested, 5.8% active; AID 602194;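 active = mean activation across replicates exceeds the hit threshold derived in the earlier primary screen, cut at about 18% in these data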;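 note: 100% = deltorphin B at 0.9 µM final and 0% = DMSO alone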
Target sequence (P35372 whole entry, looked up): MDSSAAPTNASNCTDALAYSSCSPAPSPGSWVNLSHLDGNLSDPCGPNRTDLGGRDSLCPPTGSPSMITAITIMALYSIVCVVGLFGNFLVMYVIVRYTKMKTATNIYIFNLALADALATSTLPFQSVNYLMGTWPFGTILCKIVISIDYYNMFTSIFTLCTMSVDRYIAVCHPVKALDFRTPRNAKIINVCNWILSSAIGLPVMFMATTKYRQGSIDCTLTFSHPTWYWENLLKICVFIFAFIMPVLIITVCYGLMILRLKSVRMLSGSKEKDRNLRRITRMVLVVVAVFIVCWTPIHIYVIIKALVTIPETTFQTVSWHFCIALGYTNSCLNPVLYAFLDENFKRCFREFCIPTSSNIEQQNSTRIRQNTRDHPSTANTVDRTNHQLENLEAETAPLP
Target sequence (P41143 whole entry, looked up): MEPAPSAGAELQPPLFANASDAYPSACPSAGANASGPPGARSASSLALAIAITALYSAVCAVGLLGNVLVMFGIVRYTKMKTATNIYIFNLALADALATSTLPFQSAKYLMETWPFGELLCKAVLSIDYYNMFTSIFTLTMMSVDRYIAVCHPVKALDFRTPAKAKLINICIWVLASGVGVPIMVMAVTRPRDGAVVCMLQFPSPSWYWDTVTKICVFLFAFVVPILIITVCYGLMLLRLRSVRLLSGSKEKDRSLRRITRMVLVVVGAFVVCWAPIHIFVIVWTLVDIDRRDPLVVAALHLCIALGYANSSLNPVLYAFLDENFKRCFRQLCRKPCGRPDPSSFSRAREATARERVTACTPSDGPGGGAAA
aDG glyco conf – confirmation of alpha dystroglycan glycosylation activators | shares compounds with aDG glyco up | 600 tested, 17% active | AID 651671 | Pro5-aDG cells, alpha-DG glycosylation, IIH6 AlphaLISA; scaled to LARGE-overexpressing B10 cells as 100% | activation, % at 10 µM (by protocol);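 active = activation of at least 7% in one or more replicates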;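 note: cells exposed to compound for two days before detection; 0% = DMSO-treated Pro5 cells and 100% = DMSO-treated B10-LARGE cells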
H9c2 TAG conf – confirmation of triacylglycerol accumulation inhibitors; shares compounds with H9c2 TAG inh; H9c2 lipid accumulation, Nile Red fluorescence; cells loaded with 200 µM oleic acid; inhibition, % at 12.5 µM; 990 tested, 71% active; AID 651629;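 active = mean inhibition across replicates of 40% or more; inactive = mean inhibition below 40%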;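 note: plate controls were DMSO only wells for no effect and Triacsin C treated wells for full effect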
* hit, by the source's call; . = no result given. Sampled rows, rich in hits. Any-hit rate of the full collection: about 2.4%.

SMILES | aDG glyco up | NTR1 agonist | MC4R ag barr | Tb MetRS inh | H9c2 TAG inh | MC4R antag cAMP | aDG glyco conf | others
COc1ccc(C(=O)Cn2c(NCCCO)nc3ccccc32)cc1 | 0 | . | 1 | 0 | 4 | 1 | .
CC1=C(C(=O)N(C)C)CC(CC(=O)NC2CCCCC2)C(=O)N1Cc1ccc(F)cc1 (configuration not stated) | 0 | . | . | 0 | . | . | .
CC(=O)Nc1cc(-c2cccc(N)c2)cn2c(-c3ccccc3)cnc12 | 0 | . | 12* | 0 | -6 | 18 | . | MC4R barr conf=2;MOR DOR agonist=3
N#Cc1ccsc1NC(=O)c1cccc(-n2cnnn2)c1 | 11* | -2 | 1 | 0 | . | 17 | 7.1*
C=CCC1S/C(=N/N=C/c2cccs2)NC1=O (configuration not stated) | 1 | -1 | -2 | 0 | . | -5 | .
CC1CC1C(=O)Nc1nc(-c2ccccn2)cs1 (configuration not stated) | 5.1* | 0 | -3 | -1 | -19 | -2 | 1
c1cc2c(cc1CNc1ccc(N3CCOCC3)cc1)OCO2 | 0 | -1 | -3 | 0 | -8 | -5 | .
COc1ccc(/C=N/NC(=O)c2ccc(COc3ccccc3Cl)o2)c(OC)c1C | 0 | 10 | 17* | -1 | . | -3 | . | MC4R barr conf=18*;MOR DOR agonist=10
O=C1C(Cl)=C(NCc2ccco2)C(=O)c2ccccc21 | 11* | . | 0 | 0 | 65* | -30 | 10* | H9c2 TAG conf=46*
CCOc1cc(/C=N\NC(=O)c2ccc(NC(=O)C(C)(C)C)cc2)ccc1OC(=O)c1cccc(C)c1 | 0 | 4 | 18* | 0 | 64* | 4 | . | MC4R barr conf=4;MOR DOR agonist=5;H9c2 TAG conf=37
COc1ccc(NC(=O)NC[C@@H]2CC[C@@H](Cc3ccc(-c4ccccc4)cc3)O2)cc1 | 6.4* | 6 | 3 | 0 | -24 | 4 | 1
N#Cc1ccc(-c2cccnc2)nc1SCc1ccc(Cl)cc1Cl | 0 | 10 | 18* | -1 | -17 | -14 | . | MC4R barr conf=6;MOR DOR agonist=4
O=C(Cn1nnc(-c2ccccc2Cl)n1)N/N=C/c1ccc(-c2cccc(Cl)c2)o1 | 0 | 2 | 11* | -1 | . | -11 | . | MC4R barr conf=8.9*;MOR DOR agonist=3
Cn1c(SCC(=O)Nc2ccc(NC(=O)c3cccc(F)c3)cc2)nnc1-c1ccncc1 | 1.8* | 0 | -1 | 0 | . | 5 | 0
COCCN1CCC(CNCc2cn(-c3cc(C)ccc3C)nc2-c2ccccc2)C1 (configuration not stated) | 7.8* | 1 | 0 | 0 | . | 4 | 8.6*
Cc1c(CCOC(=O)CC23CC4CC(CC(C)(C4)C2)C3)sc[n+]1CC(=O)c1ccccc1 | 0 | 28 | 9.8* | -1 | -4 | -4 | . | MC4R barr conf=20*;MOR DOR agonist=5
COc1cccc(Nc2nc(C(N)Cc3ccc(C(F)(F)F)cc3)cs2)n1 (configuration not stated) | 0 | . | 12* | 0 | 72* | -6 | . | MC4R barr conf=5;MOR DOR agonist=11;H9c2 TAG conf=37
CCOc1cc2c(c3c1C(c1ccccc1)N(S(=O)(=O)c1ccc(C)cc1)C3)C(=O)C=CC2=O (configuration not stated) | 0 | . | . | 0 | . | . | .
COC(=O)[C@@]12C[C@@H](CC(=O)N3CCN(C(=O)C4CC4)CC3)C(=O)N(Cc3ccc4c(c3)OCO4)C1=CCC(C)(C)C2 | 0 | . | . | -1 | . | . | .
COc1ccc(C(C)=O)cc1CN1C(=O)C(C)ON=C1c1cccc(C(F)(F)F)c1 (configuration not stated) | 0 | . | 2 | -1 | -8 | 8 | .
O=C(c1[nH]c(C(F)(F)F)nc1-c1ccccc1)N1CCN(c2ncccn2)CC1 | 0 | . | . | 0 | . | . | .
O=C(NC(=S)Nc1ccc(S(=O)(=O)N2CCCC2)cc1)c1cccs1 | 0 | 4 | -2 | -1 | . | 4 | .
Nc1[nH]c(C(=O)c2ccccc2)c(-c2ccc(Cl)cc2Cl)c1C(=O)NCCc1c[nH]c2ccccc12 | 0 | . | . | 0 | . | . | .
CCOC(=O)C1=CCC(c2cc3ccc(OC)cc3n2C(=O)OC(C)(C)C)NC1 (configuration not stated) | 1 | . | . | -1 | . | . | .
O=[N+]([O-])c1nn(-c2ccccc2)[n+]([O-])c1N1CCN(c2ccccc2)CC1 | 0 | 1 | -2 | 0 | 14 | 12 | .
SMILES | aDG glyco up | NTR1 agonist | MC4R ag barr | Tb MetRS inh | H9c2 TAG inh | MC4R antag cAMP | aDG glyco conf | others
CCOC(=O)Cc1ccc(Nc2nc3cc(-c4sccc4C)sc3c(=O)n2C)cc1 | 0 | . | 14* | 0 | 51* | -7 | . | MC4R barr conf=1;MOR DOR agonist=4;H9c2 TAG conf=71*
Cc1cccc2sc(NC(=O)C3CCCN(S(=O)(=O)c4cccc5nonc45)C3)nc12 (configuration not stated) | 0 | 4 | 9.9* | 0 | 54* | 6 | . | MC4R barr conf=3;MOR DOR agonist=7;H9c2 TAG conf=74*
CC(C)C[C@H]1CN([C@@H](Cc2ccc(O)cc2)CN2CCC[C@H]2CN2C(=O)C(=O)NC[C@@H]2Cc2ccccc2)C(=O)C(=O)N1CC1CCCCCC1 | 0 | . | . | 0 | . | . | .
CSCCC(C(=O)NC(C)(C)C)n1c(-c2ccc3c(c2)OCO3)nc2ccccc21 (configuration not stated) | 0 | . | . | 0 | . | . | .
CCN(CC)CCC(c1ccc(N(C)C)cc1)c1c(OC)cc(OC)c2ccc(=O)oc12 (configuration not stated) | 0 | -4 | 1 | 0 | 24 | -5 | .
O=c1cc(-c2ccccc2)oc2cccc(O)c12 | 0 | . | 3 | 1 | . | 14 | .
COc1cc(CNC(=O)Nc2nc(C(N)Cc3ccc(Cl)cc3)cs2)cc(OC)c1OC (configuration not stated) | 5.8* | . | 5 | 0 | 67* | 5 | 5.9* | H9c2 TAG conf=94*
CN1N=C(N)c2cn(C3OC(COP(=O)(O)O)C(O)C3O)c3ncnc1c23 (configuration not stated) | 82* | . | -1 | 0 | 52* | 4 | 23* | H9c2 TAG conf=64*
CCOc1ccc(-n2cc(C(=O)N3CCCCCC3)c3cc(OC)c(OC)cc3c2=O)cc1 | 5.5* | 1 | 2 | -1 | -17 | 22 | 9.9*
